# High-throughput results as filed in PubChem.
# Only some compounds are listed: those with a hit (about 8.4% of all), similar ones and a draw of the others.
# Ecoli tolC – E. coli tolC mutant growth inhibition; E. coli BW25113 tolC mutant growth, OD615; growth inhibition, % at 10 µM (by protocol); actives 2.2% (n = 65,000); AID 573;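 active means growth inhibition at or above a cutoff equal to the mean over every tested compound plus 3 SD, cut at about 60% in these data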;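 further: growth measured after 20 h incubation at 37 °C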
#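 Test system: tolC-deleted E. coli BW25113; medium: LB with kanamycin 50 µg/mL; compound: single-point testing at 10 µM; incubation: 20 h compound exposure of bacteria at 37 °C; signal: OD at 615 nm; evaluation: growth inhibition in percent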
# PostGolgi yeast – growth inhibition of a yeast mutant, post-Golgi transport screen; post-Golgi transport phenotypic cell assay; inhibition, % at 10 µM; actives 0.9% (n = 98,000); AID 739;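 further: yeast cells grown in 1536-well plates; yeast grown about 18 h at 30C before absorbance read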
# PostGolgi ctrl – growth of the yeast control strain, post-Golgi counter-screen; actives 5% (n = 98,000); efflux-deficient yeast background strain, growth absorbance A615, 16 h; inhibition, % at 10 µM
# Cav3 T inh – inhibitors of human Cav3.2 T-type calcium channel; O95180; Cav3.2-expressing cells, Fluo-4 calcium fluorescence FDSS; stronger effect = lower value; B-score at 10 µM; actives 4% (n = 100,000); AID 449739;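 active means single-dose well whose peak fluorescence ratio is a statistical outlier from its plate by either plate-standardised score or position-corrected B-score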
# Ecoli WT expand – growth inhibitors of E. coli BW25113 wild type | OD600 absorbance | growth inhibition, % at 100 µM | actives 0.15% (n = 98,000);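 active means growth inhibition above about 50% at one test dose, limit read from the data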;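 further: growth measured after 20 h incubation at 37 °C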
# Numbers stand for hits; – = inactive; · = no result shown. Unless noted, no stated cut-off is given here; in the data, active means inhibition above about 30%; inactive means the rest.
SMILES,Ecoli tolC,PostGolgi yeast,PostGolgi ctrl,Cav3 T inh,Ecoli WT expand
COc1cc(C(=O)N2CCN(c3ncnc4sc(C)c(C)c34)CC2)cc(OC)c1OC,–,–,–,–,–
CCN(Cc1ccccc1)S(=O)(=O)c1ccc(C(=O)Nc2nnc(C3CC3)o2)cc1,–,–,–,-5.6,–
CC(C)C(=O)Nc1ccc(C(=O)NNC(=O)c2ccco2)cc1,·,–,–,–,–
Cc1ccc2oc(C(=O)NCc3ccc4c(c3)OCO4)c(C)c2c1,86,–,–,·,–
O=C(C1COc2ccccc2O1)N1CCN(Cc2ccc3c(c2)OCO3)CC1 (stereo not drawn),–,65,–,–,–
CCNc1nc(N)c(C(=O)c2ccc(Cl)s2)s1,–,–,46,–,–
O=C(COc1cccc2ccccc12)N1CCN(c2ccccn2)CC1,–,–,–,–,–
CCOC(=O)C1(CC)NC(c2cccc(F)c2)C2C(=O)N(CC)C(=O)C21 (stereo not drawn),–,·,·,–,·
CCOC(=O)N1CCN(C(=O)C(NS(=O)(=O)c2cccc3nsnc23)c2ccccc2)CC1 (stereo not drawn),–,–,–,–,–
O=S(=O)(c1ccc(Cl)cc1)N1CCN(C2CCN(Cc3ccccc3)CC2)CC1,·,90,–,–,–
O=C(OCC(=O)N1CCN(C(=O)c2ccco2)CC1)c1ccccc1O,·,–,–,–,–
CSc1ccccc1NS(=O)(=O)c1ccccc1,–,–,–,–,–
O=C(CN1CCN(S(=O)(=O)c2ccccc2)CC1)Nc1cccc(C(F)(F)F)c1,–,–,–,-7.7,–
O=C(NCCN1CCOCC1)c1cc2sccc2n1Cc1ccc(Cl)cc1,–,–,–,–,–
Cc1nnc(NC(=O)c2ccc3ccccc3c2)o1,–,–,–,–,50.0
c1ccc(CCn2nnnc2CN2CCc3ccccc32)cc1,–,–,–,–,–
NC(=O)c1cc2ccc(O)cc2oc1=NCc1ccccc1,–,–,–,-7.6,–
CCNC(=S)NNC(=O)c1cc(C)on1,·,–,–,–,–
CCOC(=O)C1CCN(c2nc3ccccc3nc2C(C#N)C(=O)OC(C)COC)CC1 (stereo not drawn),–,–,–,-4.4,–
CCc1ccccc1NC(=O)c1ccoc1C,–,–,37,–,–
COc1ccccc1OCCCn1cc(C#N)c2ccccc21,–,–,–,-4.5,–
O=C(Nc1ccc(F)cc1)c1cc(S(=O)(=O)N2CCCCC2)cs1,–,–,–,–,–
O=C(NCc1ccccc1)c1sc(=S)n2c1[nH]c(=O)c1ccccc12,·,–,47,–,–
CCn1c(O)c(C=NCc2cccs2)c(=O)n(CC)c1=S,·,–,56.5,–,–
O=C(NCC(c1cccs1)N1CCOCC1)c1ccc(Cl)s1 (stereo not drawn),–,–,–,–,–
SMILES,Ecoli tolC,PostGolgi yeast,PostGolgi ctrl,Cav3 T inh,Ecoli WT expand
COc1ccc(N2CC(C)Cn3c2nc2c3c(=O)n(Cc3ccc(F)cc3)c(=O)n2C)c(OC)c1 (stereo not drawn),–,–,–,-4.7,–
COc1ccccc1C1CC(c2ccc(C)cc2)Nc2ncnn21 (stereo not drawn),–,–,–,–,–
O=C(NC1CCCc2ccccc21)C1CCN(S(=O)(=O)c2cccc3nonc23)CC1 (stereo not drawn),–,–,–,–,–
O=S(=O)(CCSc1nc2ccccc2o1)c1nc2ccccc2s1,–,–,61,–,–
CCOC(=O)N1CCN(C(=O)CCSc2ccccc2)CC1,–,–,–,–,–
O=C(NC(NC1CCS(=O)(=O)C1)C(=O)c1ccccc1)c1ccc(Cl)cc1 (stereo not drawn),–,–,–,–,–
c1ccc(OCCSc2nc3ccccc3[nH]2)cc1,·,·,·,-3.63,·
CC1(C)Cc2ccccc2-c2nc(NCCO)n(-c3ccccc3)c(=O)c21,–,–,–,–,–
O=c1[nH]c(-c2ccccc2O)nc2c1CCCC2,–,–,–,–,–
CCCCN(CCCC)C(=O)CSc1nnc(-c2cc(OC)c(OC)c(OC)c2)o1,71,–,–,–,–
CCCCCCCn1c(=N)n(CC(=O)c2ccco2)c2ccccc21,·,–,–,-2.6,–
CC(C)Cn1cnc2c(c(-c3ccccc3)c(-c3ccccc3)n2Cc2ccco2)c1=N,·,83.4,62.2,-8.35,–
COc1cc(C2C3=C(CC(C)(C)CC3=O)N(C)C(=O)N2C)cc(OC)c1OC (stereo not drawn),–,–,–,–,–
Cc1cccc(-c2nc(CN3CCCC(C(=O)NC4CCCCC4)C3)c(C)o2)c1 (stereo not drawn),–,–,–,-5.08,–
COc1ccc(C(CC(=O)N2CCCC(C)C2)c2c(OC)cc(OC)c3ccc(=O)oc23)cc1 (stereo not drawn),·,·,·,–,·
CC(C)OC(=O)C1CC=CCC1C(=O)Nc1ccc(Cl)cc1 (stereo not drawn),·,–,–,–,–
Cc1ccc2nc3sc(C(=O)N4CCCc5ccccc54)c(N)c3cc2c1,·,–,50,·,–
Cc1cc(Nc2nc3ccccc3[nH]c2=O)n(-c2ccccc2)n1,–,–,–,–,–
CCOC(=O)C1(C)/C(=N/Nc2ccccc2Cl)C(=O)C(=O)N1c1ccccc1 (stereo not drawn),·,–,–,-4.9,–
CN(C)CCCNC(=O)CCC1CCCCC1,–,–,–,–,–
CC(C)CNS(=O)(=O)c1ccc(CCC(=O)O)cc1,–,–,–,–,–
Cn1cc(CC(=O)Nc2cccc(C#N)c2)c2ccccc21,–,–,–,-4.22,–
CCCSc1oc(-c2ccco2)nc1S(=O)(=O)c1ccccc1,84,–,33,–,–
N#Cc1cc2sc3nc4ccccc4n3c2cc1C#N,–,–,–,–,–
COc1cc(-c2ccc3oc(-c4ccsc4)c(C#CC4(O)CCCCC4)c3c2)cc(OC)c1OC,·,·,·,–,·
SMILES,Ecoli tolC,PostGolgi yeast,PostGolgi ctrl,Cav3 T inh,Ecoli WT expand
OC(CC1CC12c1ccccc1-c1ncccc12)(c1ccccc1)c1ccccc1 (stereo not drawn),·,–,45.0,–,–
O=c1cc2c(nn1Cc1ccc(Cl)cc1Cl)-c1ccccc1CC2,·,–,–,–,–
CCc1ccc(NC(=O)Cc2cn(C)c3ccccc23)cc1,·,–,–,-4.82,–
COC(=O)c1ccc2c(c1)N(Cc1nc(-c3cccc(C)c3)oc1C)C(=O)C1CCCN21 (stereo not drawn),–,–,–,·,–
Cc1cc2cc(C)c3nnc(SCC(=O)N4CCCc5ccccc54)n3c2cc1C,·,–,30,·,–
O=C(CSCc1ccccc1)N1CCN(Cc2ccc3c(c2)OCO3)CC1,–,·,·,–,·
CCOC(=O)CN1C(=O)C(O)(CC(=O)c2ccc3c(c2)CCCC3)c2ccccc21 (stereo not drawn),·,·,·,-7.3,·
Cc1c(C(=O)NCc2ccc3c(c2)OCO3)oc2ccccc12,–,·,·,-5.6,·
O=C(Nc1cnn(Cc2c(Cl)cccc2Cl)c1)C(c1ccccc1)c1ccccc1,·,–,–,·,–
CC12CCC(C(=O)NCc3ccc4c(c3)OCO4)(OC1=O)C2(C)C (stereo not drawn),–,–,33,–,–
